ChEMBL document CHEMBL4414601 (J Med Chem, 2019)

Columns and labels:
[1] = system: Plasmodium falciparum; experiment: Antiplasmodial activity against Plasmodium falciparum 3D7A erythrocytic stage assessed as reduction in [3H]hypoxanthine incorporation preincubated for 24 hrs followed by [3H]hypoxanthine addition and measured after 24 hrs by microbeta scintillation counting method; assay type: functional, organism-based
Outline: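 Nine threefold serial dilutions from 5 μM top concentration. Incubated 24 h at 37 °C under 5% CO2/5% O2/90% N2, then 0.2 μCi [3H]-hypoxanthine per well for another 24 h. Cells harvested on glass fibre filters and counted. Data normalized to compound-free parasitized RBCs; IC50 fitted.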

[2] = Lipophilicity, LogD of compound by reverse phase HPLC analysis
[3] = Permeability of compound by PAMPA
[4] = Clearance in rat liver microsomes at 0.5 uM measured up to 45 mins in presence of NADPH by HPLC-MS/MS analysis; assay type: ADME, Microsome
[5] = system: Plasmodium falciparum; experiment: Antiplasmodial activity against […] of Plasmodium falciparum NF54 assessed as reduction in male gametocytes activation preincubated for 48 hrs followed by gametocytes activation and measured after 24 hrs by fluorescence based automated inverted microscopic analysis; assay type: functional, organism-based
Outline: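 Gametocyte activation was triggered by reduced temperature and ookinete medium containing xanthurenic acid. Male exflagellation centres were detected from a 10-frame video, scoring pixel changes caused by flagellar movement shifting surrounding cells.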

[6] = system: Plasmodium falciparum; experiment: Antiplasmodial activity against […] of Plasmodium falciparum NF54 assessed as reduction in female gametocytes activation preincubated for 48 hrs followed by gametocytes activation and measured after 24 hrs by fluorescence based automated inverted microscopic analysis; assay type: functional, organism-based
Outline: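 NF54 gametocytes were activated by lowered temperature plus ookinete medium with xanthurenic acid and anti-Pfs25-Cy3 antibody (1/2000 final dilution). Cultures were then kept at 26 °C for 24 h in the dark. Activated females were counted by Cy3 anti-Pfs25 fluorescence, with events gated on size, roundness and fluorescence intensity.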

[7] = target: Beta-2 adrenergic receptor (Homo sapiens, UniProt P07550); experiment: Antagonist activity at human beta2 adrenoceptor
Chain of Beta-2 adrenergic receptor (P07550 whole entry): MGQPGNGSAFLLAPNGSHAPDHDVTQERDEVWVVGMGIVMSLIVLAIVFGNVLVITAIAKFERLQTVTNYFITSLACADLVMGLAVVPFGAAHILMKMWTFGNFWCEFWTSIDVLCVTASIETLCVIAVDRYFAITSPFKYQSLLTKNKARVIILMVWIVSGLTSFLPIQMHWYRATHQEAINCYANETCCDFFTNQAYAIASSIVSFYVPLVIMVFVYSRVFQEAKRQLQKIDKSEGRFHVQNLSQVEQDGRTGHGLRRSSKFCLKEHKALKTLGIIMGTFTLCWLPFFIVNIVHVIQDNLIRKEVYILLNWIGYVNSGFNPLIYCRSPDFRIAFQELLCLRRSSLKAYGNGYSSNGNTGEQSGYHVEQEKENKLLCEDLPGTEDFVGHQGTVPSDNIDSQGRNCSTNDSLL

[8] = target: T1, Nuclear receptor subfamily 1 group I member 2 (Homo sapiens, UniProt O75469); experiment: Agonist activity at human PXR
T1 sequence (O75469 whole entry): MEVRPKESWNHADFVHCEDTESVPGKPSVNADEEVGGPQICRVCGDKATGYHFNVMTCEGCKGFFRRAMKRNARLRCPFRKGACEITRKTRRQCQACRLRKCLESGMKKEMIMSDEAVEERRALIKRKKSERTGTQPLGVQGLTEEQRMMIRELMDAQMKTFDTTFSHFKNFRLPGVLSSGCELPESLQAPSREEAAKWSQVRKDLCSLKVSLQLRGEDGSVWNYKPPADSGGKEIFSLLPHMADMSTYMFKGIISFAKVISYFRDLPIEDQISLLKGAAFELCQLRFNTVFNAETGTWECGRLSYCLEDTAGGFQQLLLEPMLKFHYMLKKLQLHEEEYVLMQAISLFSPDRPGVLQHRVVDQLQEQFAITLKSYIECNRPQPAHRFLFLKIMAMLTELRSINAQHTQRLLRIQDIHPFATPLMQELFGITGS

[9] = target: cGMP-inhibited 3',5'-cyclic phosphodiesterase 3A (Homo sapiens, UniProt Q14432); experiment: Inhibition of PDE3A (unknown origin)
Chain of cGMP-inhibited 3',5'-cyclic phosphodiesterase 3A (Q14432 whole entry): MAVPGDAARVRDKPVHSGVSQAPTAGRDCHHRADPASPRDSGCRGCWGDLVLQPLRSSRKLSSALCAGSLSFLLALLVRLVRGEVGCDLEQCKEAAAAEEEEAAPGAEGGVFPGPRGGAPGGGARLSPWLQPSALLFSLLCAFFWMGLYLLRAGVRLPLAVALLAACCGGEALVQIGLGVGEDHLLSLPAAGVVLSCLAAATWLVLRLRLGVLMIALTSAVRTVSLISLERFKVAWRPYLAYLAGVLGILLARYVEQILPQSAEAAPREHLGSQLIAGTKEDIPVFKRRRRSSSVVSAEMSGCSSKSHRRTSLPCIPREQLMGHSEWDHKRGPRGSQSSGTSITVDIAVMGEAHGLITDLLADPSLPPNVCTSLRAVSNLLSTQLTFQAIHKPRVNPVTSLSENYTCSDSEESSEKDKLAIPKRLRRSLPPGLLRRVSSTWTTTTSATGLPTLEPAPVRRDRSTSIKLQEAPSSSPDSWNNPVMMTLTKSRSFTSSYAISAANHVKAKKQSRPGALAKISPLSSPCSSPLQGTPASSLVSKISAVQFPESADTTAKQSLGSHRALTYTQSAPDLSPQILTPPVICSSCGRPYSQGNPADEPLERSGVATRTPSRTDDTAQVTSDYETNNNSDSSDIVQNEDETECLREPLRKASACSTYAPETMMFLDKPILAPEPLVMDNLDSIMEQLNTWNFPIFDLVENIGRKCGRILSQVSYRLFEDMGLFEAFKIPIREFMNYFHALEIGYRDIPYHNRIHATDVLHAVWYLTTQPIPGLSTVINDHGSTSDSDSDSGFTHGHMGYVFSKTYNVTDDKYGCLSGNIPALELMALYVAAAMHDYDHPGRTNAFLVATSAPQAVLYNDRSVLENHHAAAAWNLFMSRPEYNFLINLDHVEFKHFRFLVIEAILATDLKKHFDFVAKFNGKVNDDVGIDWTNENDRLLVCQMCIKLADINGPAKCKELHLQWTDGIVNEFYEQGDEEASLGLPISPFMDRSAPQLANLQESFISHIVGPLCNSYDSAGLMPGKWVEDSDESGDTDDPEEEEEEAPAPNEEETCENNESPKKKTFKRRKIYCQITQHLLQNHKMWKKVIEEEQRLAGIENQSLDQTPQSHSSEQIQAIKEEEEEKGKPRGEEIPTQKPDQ

[10] = system: Plasmodium falciparum; experiment: (§1) Antiplasmodial activity against Plasmodium falciparum 3D7A asexual erythrocytic stage assessed as reduction in [3H]hypoxanthine incorporation preincubated for 48 hrs followed by [3H]hypoxanthine addition and measured after 24 hrs by microbeta scintillation counting method; assay type: functional, organism-based
[11] = system: Plasmodium falciparum; experiment: as §1, with “3D7A harboring with PKG T618Q mutant” for “3D7A”, “72” for “48”; assay type: functional, organism-based
[12] = target: T2, Calcium-dependent protein kinase 4 (Plasmodium falciparum (isolate 3D7), UniProt Q8IBS5); experiment: Binding affinity to CDPK4 in Plasmodium falciparum 3D7 blood stage extract incubated for 1 hr by kinobeads based pull down assay; conditions: read-out: Kd(app)
T2 sequence (Q8IBS5 whole entry): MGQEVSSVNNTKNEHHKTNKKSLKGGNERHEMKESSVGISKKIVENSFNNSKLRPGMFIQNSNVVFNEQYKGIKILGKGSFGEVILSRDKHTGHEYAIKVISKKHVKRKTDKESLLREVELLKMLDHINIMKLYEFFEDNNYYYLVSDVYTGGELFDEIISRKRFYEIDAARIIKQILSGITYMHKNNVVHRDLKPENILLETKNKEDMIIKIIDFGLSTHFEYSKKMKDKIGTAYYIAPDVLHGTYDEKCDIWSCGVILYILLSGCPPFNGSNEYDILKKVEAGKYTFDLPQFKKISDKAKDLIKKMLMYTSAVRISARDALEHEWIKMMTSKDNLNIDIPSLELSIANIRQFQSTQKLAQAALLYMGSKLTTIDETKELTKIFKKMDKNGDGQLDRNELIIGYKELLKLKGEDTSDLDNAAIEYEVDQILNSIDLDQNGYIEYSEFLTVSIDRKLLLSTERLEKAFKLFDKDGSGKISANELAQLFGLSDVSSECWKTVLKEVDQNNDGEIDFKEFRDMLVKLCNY
Outline: (§2)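 Chemoproteomic competition used kinobeads or Sepharose beads derivatized with ligand at 1 mM. Free compound was tested at six concentrations between 0.08 and 20 μM, in two independent experiments. Proteins were SP3-digested, TMT 10-plex labelled and measured by LC-MS/MS. IC50s came from competition curves, and apparent Kd was corrected for protein depletion by the beads.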

[13] = target: T2, Calcium-dependent protein kinase 4; experiment: Binding affinity to CDPK4 in Plasmodium falciparum 3D7 blood stage extract incubated for 1 hr in presence of ATP-competitive kinase inhibitor by kinobeads based pull down assay; conditions: read-out: Kd(app); outline: as §2
[14] = target: Calcium-dependent protein kinase 1 (Plasmodium falciparum, UniProt P62344); experiment: Binding affinity to CDPK1 in Plasmodium falciparum 3D7 blood stage extract incubated for 1 hr by kinobeads based pull down assay; conditions: read-out: Kd(app); outline: as §2
Chain of Calcium-dependent protein kinase 1 (P62344 whole entry): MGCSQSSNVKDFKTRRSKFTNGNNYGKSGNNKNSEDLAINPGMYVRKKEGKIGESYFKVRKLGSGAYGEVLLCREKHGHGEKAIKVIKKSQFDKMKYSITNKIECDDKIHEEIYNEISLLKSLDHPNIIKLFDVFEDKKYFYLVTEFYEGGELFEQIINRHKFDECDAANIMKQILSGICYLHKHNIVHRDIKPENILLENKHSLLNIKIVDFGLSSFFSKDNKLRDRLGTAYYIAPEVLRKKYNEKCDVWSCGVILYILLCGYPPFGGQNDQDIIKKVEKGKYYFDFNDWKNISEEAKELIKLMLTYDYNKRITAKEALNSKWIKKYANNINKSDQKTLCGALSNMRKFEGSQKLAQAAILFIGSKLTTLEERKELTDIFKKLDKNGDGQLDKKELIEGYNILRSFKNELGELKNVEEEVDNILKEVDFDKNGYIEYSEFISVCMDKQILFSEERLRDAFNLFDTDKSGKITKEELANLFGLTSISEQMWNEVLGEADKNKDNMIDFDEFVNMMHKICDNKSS

[15] = Binding affinity to zinc finger (CCCH type) protein in Plasmodium falciparum 3D7 blood stage extract incubated for 1 hr by kinobeads based pull down assay; conditions: read-out: Kd(app)
[16] = Binding affinity to zinc finger (CCCH type) protein in Plasmodium falciparum 3D7 blood stage extract incubated for 1 hr in presence of ATP-competitive kinase inhibitor by kinobeads based pull down assay; conditions: read-out: Kd(app)
[17] = Binding affinity to GSK3 in Plasmodium falciparum 3D7 blood stage extract incubated for 1 hr by kinobeads based pull down assay; conditions: read-out: Kd(app)
Outline: (§3)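 The free compound competed over six concentrations from 0.08 to 20 μM. Proteins were digested by a modified SP3 protocol, labelled with TMT 10-plex and quantified by LC-MS/MS. Apparent Kd was derived from IC50 corrected for bead depletion. Two independent experiments were run.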

[18] = Binding affinity to SRPK2 in Plasmodium falciparum 3D7 blood stage extract incubated for 1 hr in presence of ATP-competitive kinase inhibitor by kinobeads based pull down assay; conditions: read-out: Kd(app); outline: as §3

Cc1cc(Nc2nccc(-c3sc(C4CCNCC4)nc3-c3ccc(F)cc3)n2)ccn1
EC50 [1]: 160 nM
chromatographic logD [2]: 2.54
Papp [3]: 21 ×10⁻⁶ cm/s
CLH [4]: 0.87 mL/min/g
EC50 [5]: 300 nM
EC50 [6]: 400 nM
IC50 [7]: > 100000 nM
EC50 [8]: > 50000 nM
IC50 [9]: > 100000 nM
EC50 [10]: 130 nM
EC50 [11]: 120 nM
Kd [12]: 50 nM
Kd [13]: 50 nM
Kd [14]: 50 nM
Kd [15]: 3900 nM
Kd [16]: 3900 nM
Kd [17]: 90 nM
Kd [18]: 190 nM
